Reference: PubChem BioAssay
Activity calls are given as the source filed them.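 How the source made its calls, unless noted: active means viability loss from added drug above about 55%, and viability with drug at most 40%, in both replicates (limit read from the data, passing the limit was not always enough); inconclusive means both conditions met in only one replicate; inactive means neither replicate meets both conditions.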

How the values were obtained:
[1] = reduced viability of SK-BR-3 breast cancer cells – cell-based, 24 h, human, pilot screen (AID 572;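 active means viability at or below 10% of carrier control in both of two separate runs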;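 further: compound exposure lasted between 18 and 24 h rather than exactly 24 h; 100% = carrier-treated control wells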); settings: SK-BR-3 viability, CellTiter-Glo luminescence, at 10 µM, stronger effect = lower value
[2] = HUVEC growth inhibition – cell-based, human, primary screen (AID 575;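 active means viability at or below 30% in both replicate assays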;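 further: 100% = median of untreated cell wells with 0.1% DMSO on each plate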); settings: HUVEC proliferation, CellTiter-Glo luminescence, 72 h; at 10 µM; stronger effect = lower value
Method in brief: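 System: primary human umbilical vein endothelial cells; Quantity: 1250 endothelial cells in each well; Buffer or medium: supplemented EBM, 2% fetal bovine serum; Doses: one dose, 10 µM final, 0.1% DMSO; Incubation: 72 h compound incubation; Technique: ATP-based CellTiter-Glo luminescent read; Evaluation: percent of median DMSO-control luminescence; Controls: vehicle and MePR control wells.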

[3] = H69AR cell proliferation blockers – human, duplicate replicates, primary screen (AID 580;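 active means viability at or under a set limit in both replicates, limit being median viability minus 3 SD, cut at about 48% in these data, passing the limit was not always enough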;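 further: 100% = mean luminescence of untreated wells and 0% = no signal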); settings: H69AR lung tumor cells viability, ATP luminescence, 72 h; at 10 µM; stronger effect = lower value
[4] = MRP1 drug-resistance reversers in H69AR cells – cell-based, doxorubicin co-treatment, pilot screen (AID 601); settings: CellTiter-Glo, 72 h, at 10 µM; for differential viability (reversal): stronger effect = higher value
[5] = yeast transport mutant growth inhibition pilot in 384-well plates, post-Golgi transport modulator project (AID 636; in the data active means inhibition above about 31%); settings: absorbance 615 nm, about 18 h, stronger effect = higher value
[6] = growth suppression of yeast trafficking mutant, preliminary HTS, modulators of trafficking downstream of Golgi apparatus project, 1536-format plate, OD 615 nm (AID 637; in the data active means inhibition above about 30%); settings: yeast transport mutant growth, absorbance 615 nm, 18 h; stronger effect = higher value
[7] = H69AR cells + 2 uM doxorubicin, measured here: viability with 2 uM doxorubicin, stronger effect = lower value
[8] = H69AR cells, compound alone cytotoxicity

Row | Structure (SMILES) | viability [1] | viability [2] | viability [3] | differential viability (reversal) ([4]; H69AR cells + 2 uM doxorubicin) | viability [4, 7] [%] | viability [4, 8] [%] | inhibition [5] | inhibition [6]
1 | O=C(CSc1nc(-c2ccco2)cc(C(F)(F)F)n1)N1CCCc2ccccc21 | 109% (inactive) | 72.5% (inactive) | 84% (inactive) | 2.16% (inactive) | 81.9 | 84 | -1.05% (inactive) | -0.16% (inactive)
2 | COc1ccccc1NC(=O)C(C)NS(=O)(=O)c1ccc(F)cc1 (centres undefined) | 141% (inactive) | 89.5% (inactive) | 89.2% (inactive) | 0.595% (inactive) | 88.6 | 89.2 | -5.58% (inactive) | 0% (inactive)
3 | COc1nc(-c2ccc(Cl)cc2)ccc1-c1noc(-c2ccncc2)n1 | 109% (inactive) | 103% (inactive) | 82.4% (inactive) | 1.99% (inactive) | 80.4 | 82.4 | -6.99% (inactive) | -7.64% (inactive)
4 | CCN(CC(=O)Nc1ccc2c(c1)OCCO2)Cc1cc(=O)oc2cc(C)c(C)cc12 | 93% (inactive) | 82.2% (inactive) | 73.8% (inactive) | 5.8% (inactive) | 68 | 73.8 | -5.75% (inactive) | 3.09% (inactive)
5 | O=C(Nc1cccnc1)c1cc2c(ccc3ccccc32)o1 | 96% (inactive) | 97.3% (inactive) | 84.9% (inactive) | 0.36% (inactive) | 84.5 | 84.9 | -0.13% (inactive) | -3.45% (inactive)
6 | O=C(Cn1c(=O)oc2ccccc21)N1CCN(c2ccccc2)CC1 | 94% (inactive) | 104% (inactive) | 88.8% (inactive) | -3.33% (inactive) | 92.1 | 88.8 | -8.63% (inactive) | 8.18% (inactive)
7 | O=C(CSc1ccccc1C(=O)NCCCN1CCCC1=O)NCc1ccco1 | 108% (inactive) | 102% (inactive) | 82.3% (inactive) | 2.32% (inactive) | 80 | 82.3 | -3.6% (inactive) | 6% (inactive)
8 | O=S(=O)(c1ccc(N2CCN(c3ccc(F)cc3)CC2)cc1)N1CCCC1 | 111% (inactive) | 77.2% (inactive) | 75.7% (inactive) | -4.83% (inactive) | 80.6 | 75.7 | -0.91% (inactive) | 15.4% (inactive)
9 | Cc1oc2cc3c(C(=O)OCCN(C)C)c(C)oc3cc2c1C(=O)OCCN(C)C | 92.5% (inactive) | 72.2% (inactive) | 90.4% (inactive) | -16.8% (inactive) | 107 | 90.4 | -3.95% (inactive) | -10% (inactive)
10 | CNC(=O)CSc1nc2c(c(=O)n(C)c(=O)n2C)n1Cc1ccc(C)cc1 | 100% (inactive) | 92.4% (inactive) | 96.2% (inactive) | 16.2% (inactive) | 79.9 | 96.2 | -2% (inactive) | -7.45% (inactive)
11 | Cc1ccc(CN2CCN(C(=O)C3CCC3)CC2)cc1 | 88% (inactive) | 102% (inactive) | 97% (inactive) | 4.13% (inactive) | 92.9 | 97 | -8.49% (inactive) | 2.36% (inactive)
12 | Cc1sc2ncnc(Oc3ccc(-n4ccnc4)cc3)c2c1C | 88% (inactive) | 102% (inactive) | 87.2% (inactive) | -15.1% (inactive) | 102 | 87.2 | -8.77% (inactive) | 3.27% (inactive)
13 | C[C@]12CCC(=O)C=C1CC[C@@H]1[C@@H]2[C@@H](O)C[C@@]2(C)[C@H]1CC[C@]2(O)C(=O)CO | 103% (inactive) | 96.2% (inactive) | 105% (inactive) | 5.76% (inactive) | 98.9 | 105 | -1.43% (inactive) | -3.83% (inactive)
14 | O=C(CN1C(=O)NC2(CCCCC2)C1=O)Nc1ccc(S(=O)(=O)N2CCOCC2)cc1 | 124% (inactive) | 98.3% (inactive) | 96.3% (inactive) | 13.6% (inactive) | 82.7 | 96.3 | -3.38% (inactive) | 3.77% (inactive)
15 | COc1ccc(-c2nnc(SC(C)C(=O)Nc3nccs3)n2-c2ccccc2)cc1OC (centres undefined) | 105% (inactive) | 83.5% (inactive) | 86.8% (inactive) | -0.545% (inactive) | 87.4 | 86.8 | -0.96% (inactive) | 3.87% (inactive)
16 | CCc1nnc(NC(=O)CSc2nnc(-c3cc4ccccc4cc3O)n2CC)s1 | 84% (inactive) | 78.4% (inactive) | 90.1% (inactive) | 1.08% (inactive) | 89.1 | 90.1 | -1.95% (inactive) | -3.28% (inactive)
17 | CCOC(=O)C1CCCN(C(=O)c2sc3nc(-c4ccccc4)cn3c2C)C1 (centres undefined) | 112% (inactive) | 89.3% (inactive) | 84.9% (inactive) | 1.98% (inactive) | 82.9 | 84.9 | -1.3% (inactive) | 15.9% (inactive)
18 | CN(C)CCC(c1ccc(Br)cc1)c1ccccn1 (centres undefined) | 110% (inactive) | 80.3% (inactive) | 102% (inactive) | 10.6% (inactive) | 91.4 | 102 | -2.73% (inactive) | -3.5% (inactive)
